According to ChEMBL document CHEMBL4266027, “Cyanobufalins: Cardioactive Toxins from Cyanobacterial Blooms” (J Nat Prod, 2018):

How the values were obtained:
BT-474 = assay: Cytotoxicity against human BT474 cells assessed as decrease in cell viability after 72 hrs by MTS assay; assay type: functional, cell-based; details: BT-474, 72 h
How it was run: (§1)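 Cell proliferation assay using the MTS reagent. Compounds were tested as a dilution series, and EC50 values were derived from the concentration–response data.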

SK-OV-3 = assay: Cytotoxicity against human SKOV3 cells assessed as decrease in cell viability after 72 hrs by MTS assay; assay type: functional, cell-based; details: SK-OV-3, 72 h; how it was run: as §1
PANC-1 = assay: Cytotoxicity against human PANC1 cells assessed as decrease in cell viability after 72 hrs by MTS assay; assay type: functional, cell-based; details: PANC-1, 72 h; how it was run: as §1
HCT-116 = assay: Cytotoxicity against human HCT116 cells assessed as decrease in cell viability after 72 hrs by MTS assay; assay type: functional, cell-based; details: HCT-116, 72 h; how it was run: as §1
HepG2 = assay: Cytotoxicity against human HepG2 cells assessed as decrease in cell viability after 72 hrs by MTS assay; assay type: functional, cell-based; details: HepG2, 72 h; how it was run: as §1
DU-145 = assay: Cytotoxicity against human DU145 cells assessed as decrease in cell viability after 72 hrs by MTS assay; assay type: functional, cell-based; details: DU-145, 72 h; how it was run: as §1
HT-1080 = assay: Cytotoxicity against human HT1080 cells assessed as decrease in cell viability after 72 hrs by MTS assay; assay type: functional, cell-based; details: HT-1080, 72 h; how it was run: as §1
MES-SA = assay: Cytotoxicity against human MESSA cells assessed as decrease in cell viability after 72 hrs by MTS assay; assay type: functional, cell-based; how it was run: as §1
MES-SA/Dx5 = assay: Cytotoxicity against human MES-SA/Dx5 cells assessed as decrease in cell viability after 72 hrs by MTS assay; assay type: functional, cell-based; details: MES-SA/Dx5, 72 h; how it was run: as §1
786-0 = assay: Cytotoxicity against human 786-O cells assessed as decrease in cell viability after 72 hrs by MTS assay; assay type: functional, cell-based; details: 786-0, 72 h; how it was run: as §1
Daudi = assay: Cytotoxicity against human Daudi cells assessed as decrease in cell viability after 72 hrs by MTS assay; assay type: functional, cell-based; how it was run: as §1
THP-1 = assay: Cytotoxicity against human THP1 cells assessed as decrease in cell viability after 72 hrs by MTS assay; assay type: functional, cell-based; details: THP-1, 72 h; how it was run: as §1
HeLa = assay: Cytotoxicity against human HeLa cells assessed as decrease in cell viability after 72 hrs by MTS assay; assay type: functional, cell-based; how it was run: as §1
MCF7 = assay: Cytotoxicity against human MCF7 cells assessed as decrease in cell viability after 72 hrs by MTS assay; assay type: functional, cell-based; details: MCF7, 72 h; how it was run: as §1
BXPC-3 = assay: Cytotoxicity against human BxPC3 cells assessed as decrease in cell viability after 72 hrs by MTS assay; assay type: functional, cell-based; details: BXPC-3, 72 h; how it was run: as §1
LoVo = assay: Cytotoxicity against human LoVo cells assessed as decrease in cell viability after 72 hrs by MTS assay; assay type: functional, cell-based; how it was run: as §1
[1] = Cytotoxicity against human LOX cells assessed as decrease in cell viability after 72 hrs by MTS assay; assay type: functional, cell-based; how it was run: as §1
U-87 MG = assay: Cytotoxicity against human U87MG cells assessed as decrease in cell viability after 72 hrs by MTS assay; assay type: functional, cell-based, U-87MG ATCC; how it was run: as §1
NCI-N87 = assay: Cytotoxicity against human NCI-N87 cells assessed as decrease in cell viability after 72 hrs by MTS assay; assay type: functional, cell-based; details: NCI-N87, 72 h; how it was run: as §1
A549 = assay: Cytotoxicity against human A549 cells assessed as decrease in cell viability after 72 hrs by MTS assay; assay type: functional, cell-based; details: A549, 72 h; how it was run: as §1
NCI-H1975 = assay: Cytotoxicity against human NCI-H1975 cells assessed as decrease in cell viability after 72 hrs by MTS assay; assay type: functional, cell-based; details: NCI-H1975, 72 h; how it was run: as §1
MV4-11 = assay: Cytotoxicity against human MV411 cells assessed as decrease in cell viability after 72 hrs by MTS assay; assay type: functional, cell-based; details: MV4-11, 72 h; how it was run: as §1
MDA-MB-468 = assay: Cytotoxicity against human MDA-MB-468 cells assessed as decrease in cell viability after 72 hrs by MTS assay; assay type: functional, cell-based; details: MDA-MB-468, 72 h; how it was run: as §1
HUVEC = assay: Cytotoxicity against human HUVEC cells assessed as decrease in cell viability after 72 hrs by MTS assay; assay type: cell-based; how it was run: as §1
MRC5 = assay: Cytotoxicity against human MRC5 cells assessed as decrease in cell viability after 72 hrs by MTS assay; assay type: cell-based; details: MRC5, 72 h; how it was run: as §1
H22 = assay: Cytotoxicity against mouse H22 cells assessed as decrease in cell viability after 72 hrs by MTS assay; assay type: functional, cell-based; details: H22, 72 h; how it was run: as §1
CCRF S-180 = assay: Cytotoxicity against mouse S180 cells assessed as decrease in cell viability after 72 hrs by MTS assay; assay type: functional, cell-based; details: CCRF S-180, 72 h; how it was run: as §1

CC1(C)[C@@H](OC(N)=O)[C@H]2O[C@H]2[C@]2(C=O)[C@H]3CC[C@]4(C)[C@@H](c5ccc(=O)oc5)[C@@H](Cl)C[C@]4(O)C3=CC[C@@H]12
EC50 (BT-474): 3.9 nM | EC50 (SK-OV-3): 6.1 nM | EC50 (PANC-1): 2.4 nM | EC50 (HCT-116): 5.9 nM | EC50 (HepG2): 3.2 nM | EC50 (DU-145): 7.2 nM | EC50 (HT-1080): 5.4 nM | EC50 (MES-SA): 7.4 nM | EC50 (MES-SA/Dx5): 5.7 nM | EC50 (786-0): 2.6 nM | EC50 (Daudi): 2.8 nM | EC50 (THP-1): 4.1 nM | EC50 (HeLa): 5.1 nM | EC50 (MCF7): 15 nM | EC50 (BXPC-3): 5.5 nM | EC50 (LoVo): 6 nM | EC50 [1]: 3.2 nM | EC50 (U-87 MG): 6.4 nM | EC50 (NCI-N87): 6.3 nM | EC50 (A549): 3.8 nM | EC50 (NCI-H1975): 4.9 nM | EC50 (MV4-11): 6.4 nM | EC50 (MDA-MB-468): 8.4 nM | EC50 (HUVEC): 7.7 nM | EC50 (MRC5): 2.7 nM | EC50 (H22): 2400 nM | EC50 (CCRF S-180): > 20 µM
